High-throughput results: PubChem, Broad Institute
Env fusion inh: inhibitors of HIV Env-mediated cell fusion. HeLa-JRFL Env/CEM21 cell fusion, luciferase. 360,000 compounds, 1.1% hits. inhibition, % at 12.3 µM;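 active = mean replicate inhibition score of at least 50 and every replicate individually at or above 50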;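 note: 0% = plate neutral controls and 100% = maraviroc near 300 nM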
INS-1E GSIS act: GLuc luminescence reporter in INS-1E cells, primary screen for activators of glucose-dependent secretion of insulin; activation, % at 16.6 µM; INS-1E GLuc reporter insulin secretion, 2-3 h; 370,000 compounds, 0.61% hits; AID 743287;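 active = lowest replicate activation of at least 40%, so every replicate reaches that level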;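 note: 0% = median of neutral control wells and 100% = median of IBMX positive control wells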
PDI inh: inhibitors of human protein disulfide isomerase. inhibition, % at 10 µM. P07237. PDI insulin aggregation turbidity, A650, 90 min. 350,000 compounds, 0.052% hits. AID 588391;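 active = mean inhibition across replicates of 30% or more, whatever share of single replicates reach that level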
Target sequence (P07237 whole entry, looked up): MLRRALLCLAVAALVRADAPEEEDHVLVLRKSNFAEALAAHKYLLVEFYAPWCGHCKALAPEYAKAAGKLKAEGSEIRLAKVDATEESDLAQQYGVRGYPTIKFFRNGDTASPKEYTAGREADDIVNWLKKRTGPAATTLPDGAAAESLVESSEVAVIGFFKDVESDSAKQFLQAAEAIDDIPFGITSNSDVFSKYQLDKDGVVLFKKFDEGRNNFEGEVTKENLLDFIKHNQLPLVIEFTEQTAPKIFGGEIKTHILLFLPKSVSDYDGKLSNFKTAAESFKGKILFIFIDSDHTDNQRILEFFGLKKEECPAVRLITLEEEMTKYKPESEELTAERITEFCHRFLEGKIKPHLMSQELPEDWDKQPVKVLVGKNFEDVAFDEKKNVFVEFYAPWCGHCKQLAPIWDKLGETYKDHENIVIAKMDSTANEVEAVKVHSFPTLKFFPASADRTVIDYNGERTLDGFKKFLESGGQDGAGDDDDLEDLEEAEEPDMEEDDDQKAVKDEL
FN deposition inh: fibronectin deposition inhibition | AH1F fibroblasts, Alexa488-fibronectin deposition fluorescence, overnight | inhibition, % at 12.6 µM | 350,000 compounds, 0.086% hits | AID 743247;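 active = mean inhibition across replicates of 30% or more, regardless of how many single replicates reach that level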;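 note: positive control wells lacked labelled fibronectin entirely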
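Assay system: AH1F fibroblast monolayer, labelled fibronectin deposition. Amount: 10000 cells per well. Also added: labelled fibronectin 24 nM. Compound: single-point pinned compound. Incubation: cell attachment 1 h, compound and FN exposure overnight. Detection: fluorescence after three HBSS washes, excitation 485 nm, emission 525 nm. Read-out: inhibition of fibronectin deposition signal.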
ERp5 block: inhibitors of human ERp5 | AID 651711 | ERp5 insulin aggregation, absorbance 650 nm, 90 min | inhibition, % at 9.99 µM | Q15084 | 350,000 compounds, 0.05% hits;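 active = mean replicate inhibition above about 25%, with every replicate also reaching it, limit read from the data, passing the limit was not always enough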
An asterisk follows results filed as active; ? = inconclusive; / = no result shown; ! = repeats disagree; [ ] = another dose, or the depositor's remark. A selection: hits, their analogues and other compounds. The true share with any hit is near 1.4%.

SMILES	Env fusion inh	INS-1E GSIS act	PDI inh	FN deposition inh	ERp5 block
CCCC(=O)Nc1ccc2c(c1)OC[C@H](C)N(C(=O)CN(C)C)C[C@H](C)[C@H](OC)CN(C)C2=O	?	-1	/	1	7
CN(C)CCCNC(=O)C[C@@H]1CC[C@@H]2[C@H](COc3ccc(NC(=O)c4ccccc4F)cc3C(=O)N2C)O1	/	5	/	3	-6
N=c1c2c(-c3ccccc3)c(-c3ccccc3)n(Cc3ccco3)c2ncn1CCCN1CCOCC1	75*	1	2	4	-2
Cc1n[nH]c(C)c1S(=O)(=O)N(CC(=O)Nc1ccc2c(c1)OCCO2)c1ccc(C(C)C)cc1	59*	-16	-4	-2	1
COc1ccc(N2CCN(C(c3cccs3)C(C)NC(=O)C(=O)N3CCOCC3)CC2)cc1 (stereo not given)	-8	79*	-7	11	2
O=C(C1CCCC1)N1[C@H](CO)[C@H](c2ccccc2)C12CN(CCC(F)(F)F)C2	43[16.7 µM]	5	/	-20	0
COc1ccc(NC(=O)Nc2ccc3c(c2)C(=O)N([C@@H](C)CO)C[C@H](C)[C@@H](CN(C)S(=O)(=O)c2c(C)noc2C)OCCCC[C@H](C)O3)cc1	68*[16.7 µM]	-9	/	/	/
C[C@@H]1CN([C@H](C)CO)C(=O)c2cc(-c3cncnc3)cnc2O[C@@H]1CN(C)C(=O)c1ccccc1F	-32[16.7 µM]	25	/	/	-2
COc1ccc(S(=O)(=O)N2CCCCC2)cc1NC(=O)CN(Cc1ccco1)Cc1ccco1	76*	-8	18	/	1
Cc1ccc(N(C)C(=O)CCS(=O)(=O)c2cc3c(cc2Cl)NC(=O)CO3)cc1	-11	0	/	5	-2
C[C@@H]1CCCCO[C@@H](CN(C)S(=O)(=O)c2ccc(F)cc2)[C@H](C)CN([C@@H](C)CO)C(=O)c2cc(NC(=O)Nc3ccc(C(F)(F)F)cc3)ccc2O1	?	5	/	-13	-4
COc1ccc(-n2nnnc2-c2cnc(N3CCCC3)nc2C(F)(F)F)cc1	72*	/	-4	-11	/
O=S(=O)(NCC1CCCO1)c1ccc(S(=O)(=O)N(Cc2ccccc2F)C2CCCCC2)cc1 (stereo not given)	59*	-22	5	0	/
C[C@@H]1CN([C@H](C)CO)C(=O)c2cc(Br)cnc2O[C@@H]1CN(C)Cc1cccc(F)c1	21[16.7 µM]	-9	/	-3	7
C[C@H](CO)N1C[C@H](C)[C@H](CN(C)C(=O)C2CCCCC2)OCCCC[C@H](C)Oc2ccc(NC(=O)Nc3ccc4c(c3)OCO4)cc2C1=O	78*[16.7 µM]	-18	/	/	6
C[C@@H]1CCCCO[C@H](CN(C)C(=O)Cc2ccccc2)[C@@H](C)CN([C@@H](C)CO)C(=O)c2cc(NC(=O)Nc3ccc(C(F)(F)F)cc3)ccc2O1	62*[16.7 µM]	6	/	/	5
CCCC(=O)N1CC2(CCN(C(=O)NC(C)C)CC2)c2c(n(C)c3cc(OC)ccc23)[C@H]1CO	/	15	/	/	/
C[C@H](CO)N1C[C@H](C)[C@@H](CN(C)C(=O)Nc2cccc3ccccc23)Oc2ccc(NC(=O)Nc3ccc(F)cc3)cc2C1=O	/	-5	/	2	-4
CCNc1nc2c(c(=O)n(C)c(=O)n2C)n1Cc1ccc(Cl)cc1	60*	-11	1	-5	6
Cc1ccc(S(=O)(=O)N(C)C)cc1NC(=O)CSc1ncc(C(F)(F)F)cc1Cl	-7	-26	1	-3	6
CCN(CC)CCNC(=S)Nc1ccc2nc(N3CCN(CC)CC3)cc(C)c2c1	0	48*	-6	4	0
CC1CCC(C(C)C)C(OC(=O)C[n+]2cc(-c3ccc(Cl)cc3)n3c2CCCCC3)C1 (stereo not given)	60*	111*	1	/	2
CCCCCCCCn1c2c(c(=N)c3ccccc31)CCC2	56*	59	5	-7	-4
C[C@H](CO)N1C[C@H](C)[C@@H](CN(C)Cc2ccccc2)OCCCC[C@H](C)Oc2ccc(NC(=O)Nc3ccc(C(F)(F)F)cc3)cc2C1=O	9[16.7 µM]	27	/	2	6
O=C(Nc1ccc(Cl)cc1)Nc1nnc(-c2ccncc2)s1	28	47	-13	6	/
SMILES	Env fusion inh	INS-1E GSIS act	PDI inh	FN deposition inh	ERp5 block
COc1ccc(CN(C)C[C@@H]2OCCCC[C@@H](C)Oc3ccc(NS(=O)(=O)c4cccs4)cc3C(=O)N([C@H](C)CO)C[C@H]2C)cc1	-7[16.7 µM]	-15	/	/	6
Cc1ccc(S(=O)(=O)N[C@H]2CC[C@H](CC(=O)NC3CCCCC3)O[C@@H]2CO)cc1	8[16.7 µM]	-2	/	-9	3
C[C@@H]1CN([C@@H](C)CO)C(=O)c2cc(NC(=O)CCC(F)(F)F)ccc2O[C@H]1CN(C)CC1CCCCC1	-7[16.7 µM]	2	/	-4	-5
Cc1ccc(-c2cnc3c(c2)C(=O)N([C@H](C)CO)C[C@@H](C)[C@H](CN(C)C(=O)Cc2ccccc2)O3)cc1	17[16.7 µM]	-18	/	/	-1
COc1ccccc1-c1cnc2c(c1)C(=O)N([C@@H](C)CO)C[C@H](C)[C@@H](CN(C)Cc1ccncc1)O2	-23[16.7 µM]	1	/	-1	0
CCCCCCCCN1C(=O)[C@H](CC(=O)NCc2ccc(OC)c(OC)c2)C[C@@]2(C(=O)OCC)CCC=C12	35	10	/	9	-6
C[C@@H]1CN([C@@H](C)CO)C(=O)Cc2cc(NC(=O)Nc3ccc(C(F)(F)F)cc3)ccc2O[C@H]1CN(C)Cc1ccc(C(F)(F)F)cc1	56*[16.7 µM]	16	/	/	-3
N#C[C@H]1[C@@H](c2ccccc2C2=CCCCC2)[C@H](CO)N1C(=O)CN1CCOCC1	/	3	/	-7	0
O=C(N/N=C/c1ccc[nH]1)c1ccc(COc2cccc3cccnc23)cc1	71*	7	-4	0	1
C/C=C/c1ccc([C@H]2[C@@H](CO)N(C(=O)CN(C)C)[C@H]2CN(C)C(C)=O)cc1	/	-2	/	9	1
Cc1ccccc1Cn1nc(C)c(NC(=O)c2noc3c2CC(C(C)(C)C)CC3)c1C (stereo not given)	56*	-31	-3	1	/
CC(=O)Nc1ccc2c(c1)C(N1CC3CCC(CC3)C1)c1ccccc1-2 (stereo not given)	67*	5	0	14	2
C[C@@H]1CN([C@H](C)CO)S(=O)(=O)c2ccc(C#Cc3cccc(F)c3)cc2O[C@@H]1CN(C)C(=O)CN1CCOCC1	81*!	-18	6	3	0
CCOc1ccc(CCNC(=O)COC(=O)Cn2nc(C)c([N+](=O)[O-])c2C)cc1OCC	/	56*	3	-8	-1
C[C@@H]1CN([C@H](C)CO)S(=O)(=O)c2ccc(C#CC3CC3)cc2O[C@@H]1CN(C)Cc1cncnc1	25[16.7 µM]	-2	/	/	/
COc1cc(-c2oc3cc(O)cc(O)c3c(=O)c2O[C@@H]2O[C@H](COC3O[C@@H](C)[C@H](O)[C@@H](O)[C@H]3O)[C@@H](O)[C@H](O)[C@H]2O)ccc1O (stereo not given in full)	-12	-1	56*	2	-2
CCN(CC)c1ccc(NC(=O)CCCCC(=O)Nc2ccc(N(CC)CC)cc2)cc1	61*	1	-7	-1	2
C/C(N)=C(/C#N)C(=O)CSc1nc2ccccc2c(=O)n1Cc1ccc(F)cc1	67*	9	-2	14	4
O=C(C[C@@H]1CC[C@H]2[C@@H](COC[C@H](O)CN2C(=O)Nc2ccc(F)cc2)O1)NCCc1ccccc1	-17[16.7 µM]	-12	/	-6	-5
CS(=O)(=O)c1nc(S(=O)(=O)c2ccc(Cl)cc2)c(N2CCCCCC2)s1	10	47*	-4	9	1
O=C(Nc1cccc(C(F)(F)F)c1)c1ccc(Cn2cc(Br)cn2)o1	79*	/	0	/	/
CC1(C)C2CCC1(C)C(OCC[N+](C)(C)CC(=O)OC1CCCCC1)C2 (stereo not given)	74*	-54	13	-11	-7
CCCNC(=O)N1C[C@@H](C)[C@@H](OC)CN(C)C(=O)c2cc(NC(=O)CC)ccc2OC[C@H]1C	/	9	/	-3	0
C[C@H]1CN([C@@H](C)CO)C(=O)c2cccc(NC(=O)Nc3ccccc3)c2O[C@H]1CN(C)Cc1ccc(-c2ccccc2)cc1	-25[16.7 µM]	-19	/	/	3
CCOC(=O)C1C(=O)C=C(c2cccs2)CC1c1ccccc1C (stereo not given)	-3	49*	-4	-15	/
